Where two headings read alike, the source gives them in different places. Starred links: 1 amine or outer side, 2 acyl side, 3 side chain; linkers in the order of their positions; H or OH if unused. Positions of bridges follow the written chain, without caps; N, C: chain ends. Non-standard residues stand in square brackets, D forms with d. Residues, ends and D or L forms follow the SMILES beside them. *: point of attachment. hTyr(3S-OH,4S-OH,3'-OSO3H) = N[C@H](C(=O)O)[C@H](O)[C@@H](O)c1ccc(O)c(OS(=O)(=O)O)c1; Orn(4R-OH,5R-OH) = O=C([C@H](C[C@@H](O)[C@@H](O)N[*:3])N[*:1])[*:2]; Pro(3S-OH,4S-Me) = C[C@H]1CN[C@H](C(=O)O)[C@H]1O; X1 = CCCCCOc1ccc(-c2cc(-c3ccc(C(=O)*)cc3)no2)cc1; Gln(3R-OH) = NC(=O)C[C@@H](O)[C@H](N)C(=O)O; Hyp = O=C(O)[C@@H]1C[C@@H](O)CN1
Legend:
[1] = Open-label PK trial of IV micafungin in infants on ECMO; settings: human, in vivo
[2] = Observed micafungin exposure; type: in vivo, infants; settings: 4 mg/kg IV every 24h
Method in brief: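 Infants on ECMO, prophylactic arm, given IV test compound 4 mg/kg every 24h for up to 8 days. EDTA arterial plasma sampled around dose 4, from pre-infusion to 22-24h post-infusion, and assayed by HPLC-fluorescence (LLOQ 0.05 mg/L). AUC0-24 was computed from observed data by the linear-up log-down trapezoidal method and compared with the therapeutic target of 75-139 mg*h/L.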

[3] = Safety: adverse events in infants on ECMO receiving micafungin; type: in vivo
[4] = cited from earlier work
[5] = ref 33; cited from earlier work
[6] = cited from earlier work; remark: listed apart in the source
[7] = via hepatic transporter proteins; cited from earlier work
[8] = neonatal trial of 15 mg/kg/day; standard deviation 99; cited from earlier work
[9] = phase III efficacy trial, used as target efficacy exposure; cited from earlier work
[10] = infants and children receiving micafungin; cited from earlier work
[11] = cited from earlier work; remark: listed apart in the source
Candida spp = settings: ref 6-8; cited from earlier work

CCCCCOc1ccc(-c2cc(-c3ccc(C(=O)N[C@H]4C[C@@H](O)[C@@H](O)NC(=O)[C@@H]5[C@@H](O)[C@@H](C)CN5C(=O)[C@H]([C@H](O)CC(N)=O)NC(=O)[C@H]([C@H](O)[C@@H](O)c5ccc(O)c(OS(=O)(=O)O)c5)NC(=O)[C@@H]5C[C@@H](O)CN5C(=O)[C@H]([C@@H](C)O)NC4=O)cc3)no2)cc1 [micafungin] (X1-[Orn(4R-OH,5R-OH)]T[Hyp][hTyr(3S-OH,4S-OH,3'-OSO3H)][Gln(3R-OH)][Pro(3S-OH,4S-Me)]; lactam 1-C)
Vd [1]: 0.64 L/kg
clearance [1]: 0.041 L/h/kg
Infants with a hemofilter achieving AUC0-24 within or above the therapeutic target range ([2]; after dose 1 and 4, Two/4 infants): 50%
Infants within the therapeutic range after dose 4 ([2]; prophylactic arm, 3/5 infants sampled around dose 4): 60%
Infants achieving the therapeutic exposure target (75-139 mg*h/L) after a single dose ([2]; prophylactic arm, 5/11 infants): 45%
Deaths considered related to micafungin ([3]; 12 infants on ECMO, study period): None
Tolerability ([3]; cohort of infants supported by ECMO): well tolerated
Protein bound ([4]; ref 14): > 99%
Protein bound ([4]; ref 33): > 99%
logP [5]: −1.5
V reported in infants not on ECMO ([6]; ref 15, 25): 0.34 to 0.54 L/kg
CL, previously reported values for infants not supported by ECMO ([6]; ref 19, 24-26): 0.020 to 0.039 L/h/kg
Excreted primarily unchanged into bile and feces [7]: 71%
Mean (standard deviation) exposure deemed safe [8]: 438 µg·h/mL
AUC0-24 range, exposure of adult participants who cleared their fungal infection [9]: 75 to 139 µg·h/mL
Hypokalemia, proportion of infants and children [10]: 2%
Liver toxicity, proportion of infants and children [10]: 3%
Time reconstituted micafungin is stable ([11]; reconstituted, room temperature, exposed to light): up to 24 hours
Light sensitivity ([11]; ref 16): light-sensitive
Activity against a broad spectrum of Candida spp (Candida spp): fungicidal
Biofilm penetration (Candida spp): can penetrate biofilms
